Assay results as given in ChEMBL document CHEMBL1139170, “Synthesis of 3-[4'-(p-chlorophenyl)-thiazol-2'-yl]-2-[(substituted azetidinone/thiazolidinone)-aminomethyl]-6-bromoquinazolin-4-ones as anti-inflammatory agent” (Bioorg Med Chem, 2007).

Tests used:
[1] = test system: Rattus norvegicus; assay: Antiinflammatory activity against carrageenan-induced hind paw oedema in Charles foster rat assessed as inhibition of paw oedema at 50 mg/kg, po after 1 hr; assay type: functional; parameters: scale not given: the % may be the effect or the level left
Method in brief: (§1)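 Charles-Foster albino rats of either sex, no pregnant females, 70–95 days old, 100–150 g. Oral dose of 25, 50 or 100 mg/kg given 1 h before carrageenan. Carrageenan was a fresh 1% suspension in 0.9% saline, 0.05 mL under the plantar aponeurosis of the right hind paw. Paw volume measured by plethysmometer before and 3 h after carrageenan. Result is percent inhibition of oedema.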

[2] = Acute toxicity in albino mouse assessed as percent mortality after 24 hrs; assay type: organism-based; settings: in vivo, read-out: ALD50
[3] = test system: Mus musculus; assay: Analgesic activity in Albino mouse assessed as number of acetic acid-induced writhing at 50 mg/kg, po after 30 min; assay type: functional
[4] = test system: Mus musculus; assay: Analgesic activity in Albino mouse assessed as number of acetic acid-induced writhing at 100 mg/kg, po after 30 min; assay type: functional
[5] = test system: Mus musculus; assay: Analgesic activity in Albino mouse assessed as number of acetic acid-induced writhing at 25 mg/kg, po after 30 min; assay type: functional
[6] = organism: Rattus norvegicus; assay: Ulcerogenic activity in 24 hrs fasted Charles foster rat; assay type: functional
Method in brief: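 Albino rats fasted 24 h, then given compound. Killed 8 h after dosing. Stomach and small intestine examined for hyperaemia, epithelial shedding, petechial or frank haemorrhage, and erosion or ulceration with or without perforation. Any one of these counted as ulcerogenic. Route reported as i.p. for the UD50.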

[7] = test system: Rattus norvegicus; assay: Antiinflammatory activity against carrageenan-induced hind paw oedema in Charles foster rat assessed as inhibition of paw oedema at 100 mg/kg, po after 1 hr; assay type: functional; parameters: scale not given: the % may be the effect or the level left; method in brief: as §1
[8] = test system: Rattus norvegicus; assay: Antiinflammatory activity against carrageenan-induced hind paw oedema in Charles foster rat assessed as inhibition of paw oedema at 25 mg/kg, po after 1 hr; assay type: functional; parameters: scale not given: the % may be the effect or the level left; method in brief: as §1

| SMILES | Activity [1] [%] | LD50 at 24 h [2] [mg/kg] | Activity [3] [%] | Activity [4] [%] | Activity [5] [%] | UD50 [6] [mg/kg] | Activity [7] [%] | Activity [8] [%] |
| --- | --- | --- | --- | --- | --- | --- | --- | --- |
| COc1ccc(C2SCC(=O)N2NCc2nc3ccc(Br)cc3c(=O)n2-c2nc(-c3ccc(Cl)cc3)cs2)cc1 (centres undefined) | 36.11 | > 1000 | 34.27 | – | – | – | – | – |
| O=c1c2cc(Br)ccc2nc(CN/N=C/c2ccc(Cl)cc2)n1-c1nc(-c2ccc(Cl)cc2)cs1 | 25.12 | > 1000 | 23.42 | – | – | – | – | – |
| COc1ccccc1/C=N/NCc1nc2ccc(Br)cc2c(=O)n1-c1nc(-c2ccc(Cl)cc2)cs1 | 24.66 | > 1000 | 22.18 | – | – | – | – | – |
| O=c1c2cc(Br)ccc2nc(CN/N=C/c2ccc(O)cc2)n1-c1nc(-c2ccc(Cl)cc2)cs1 | 20.23 | > 1000 | 18.96 | – | – | – | – | – |
| Cc1ccc(/C=N/NCc2nc3ccc(Br)cc3c(=O)n2-c2nc(-c3ccc(Cl)cc3)cs2)cc1 | 19.14 | > 1000 | 18.52 | – | – | – | – | – |
| O=c1c2cc(Br)ccc2nc(CN/N=C/c2ccccc2Cl)n1-c1nc(-c2ccc(Cl)cc2)cs1 | 26.44 | > 1000 | 24.68 | – | – | – | – | – |
| COc1ccccc1C1C(Cl)C(=O)N1NCc1nc2ccc(Br)cc2c(=O)n1-c1nc(-c2ccc(Cl)cc2)cs1 (centres undefined) | 32.45 | > 1000 | 31.89 | – | – | – | – | – |
| COc1ccc(C2C(Cl)C(=O)N2NCc2nc3ccc(Br)cc3c(=O)n2-c2nc(-c3ccc(Cl)cc3)cs2)cc1 (centres undefined) | 31.67 | > 1000 | 30.67 | – | – | – | – | – |
| O=C1C(Cl)C(c2ccc(O)cc2)N1NCc1nc2ccc(Br)cc2c(=O)n1-c1nc(-c2ccc(Cl)cc2)cs1 (centres undefined) | 30.65 | > 1000 | 29.92 | – | – | – | – | – |
| Cc1ccc(C2C(Cl)C(=O)N2NCc2nc3ccc(Br)cc3c(=O)n2-c2nc(-c3ccc(Cl)cc3)cs2)cc1 (centres undefined) | 29.88 | > 1000 | 29.12 | – | – | – | – | – |
| O=C1CSC(c2ccccc2Cl)N1NCc1nc2ccc(Br)cc2c(=O)n1-c1nc(-c2ccc(Cl)cc2)cs1 (centres undefined) | 38.35 | > 1000 | 37.36 | 61.12 | 14.22 | 195.6 | 67.45 | 17.84 |
| COc1ccccc1C1SCC(=O)N1NCc1nc2ccc(Br)cc2c(=O)n1-c1nc(-c2ccc(Cl)cc2)cs1 (centres undefined) | 36.98 | > 1000 | 35.43 | – | – | – | – | – |
| O=C1CSC(c2ccc(Cl)cc2)N1NCc1nc2ccc(Br)cc2c(=O)n1-c1nc(-c2ccc(Cl)cc2)cs1 (centres undefined) | 37.06 | > 1000 | 36.26 | – | – | – | – | – |
| O=C1C(Cl)C(c2ccc(Cl)cc2)N1NCc1nc2ccc(Br)cc2c(=O)n1-c1nc(-c2ccc(Cl)cc2)cs1 (centres undefined) | 33.07 | > 1000 | 32.62 | – | – | – | – | – |
| COc1ccc(/C=N/NCc2nc3ccc(Br)cc3c(=O)n2-c2nc(-c3ccc(Cl)cc3)cs2)cc1 | 23.29 | > 1000 | 21.69 | – | – | – | – | – |
| CN(C)c1ccc(/C=N/NCc2nc3ccc(Br)cc3c(=O)n2-c2nc(-c3ccc(Cl)cc3)cs2)cc1 | 17.88 | > 1000 | 16.84 | – | – | – | – | – |
| O=c1c2cc(Br)ccc2nc(CN/N=C/c2ccccc2)n1-c1nc(-c2ccc(Cl)cc2)cs1 | 18.75 | > 1000 | 17.12 | – | – | – | – | – |
| O=C1C(Cl)C(c2ccccc2Cl)N1NCc1nc2ccc(Br)cc2c(=O)n1-c1nc(-c2ccc(Cl)cc2)cs1 (centres undefined) | 34.21 | > 1000 | 34.11 | – | – | – | – | – |
| CN(C)c1ccc(C2C(Cl)C(=O)N2NCc2nc3ccc(Br)cc3c(=O)n2-c2nc(-c3ccc(Cl)cc3)cs2)cc1 (centres undefined) | 28.55 | > 1000 | 27.35 | – | – | – | – | – |
| O=C1CSC(c2ccccc2)N1NCc1nc2ccc(Br)cc2c(=O)n1-c1nc(-c2ccc(Cl)cc2)cs1 (centres undefined) | 33.88 | > 1000 | 32.45 | – | – | – | – | – |
| O=C1CSC(c2ccc(O)cc2)N1NCc1nc2ccc(Br)cc2c(=O)n1-c1nc(-c2ccc(Cl)cc2)cs1 (centres undefined) | 35.13 | > 1000 | 33 | – | – | – | – | – |
| Cc1ccc(C2SCC(=O)N2NCc2nc3ccc(Br)cc3c(=O)n2-c2nc(-c3ccc(Cl)cc3)cs2)cc1 (centres undefined) | 34.25 | > 1000 | 32.87 | – | – | – | – | – |
| O=C1C(Cl)C(c2ccccc2)N1NCc1nc2ccc(Br)cc2c(=O)n1-c1nc(-c2ccc(Cl)cc2)cs1 (centres undefined) | 29.16 | > 1000 | 28.59 | – | – | – | – | – |
| CN(C)c1ccc(C2SCC(=O)N2NCc2nc3ccc(Br)cc3c(=O)n2-c2nc(-c3ccc(Cl)cc3)cs2)cc1 (centres undefined) | 32.89 | > 1000 | 28.76 | – | – | – | – | – |
| CCCCC1C(=O)N(c2ccccc2)N(c2ccccc2)C1=O [PHENYLBUTAZONE] | 38.9 | – | 36.5 | 60.23 | 16.3 | 66.6 | 66.58 | 18.46 |
